PubChem BioAssay
Inconclusive results are not listed.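 Rule for the calls, unless noted: active = growth inhibition above 25% in both replicates, a cutoff set 3 SD above the mean; inconclusive = above 25% in only one replicate; inactive = the rest.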

What was measured:
[1] = OD615 S. cerevisiae growth inhibition, permissive medium, pilot counter-assay, permissive growth control for S. cerevisiae lifespan shortening project (AID 705); details: OD615, 24 h, at 10 µM, active compounds read high
Summary of the method: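 Material: engineered DeaD yeast; compound dosing: one dose 10 µM, DMSO 0.25% final; measure: yeast growth inhibition indicated by reduced 24 h OD615; detection: OD615 turbidity read; incubation: cells pre-grown 4 h, then 24 h compound exposure, 30 °C humidified; medium: permissive synthetic complete medium with raffinose and galactose carbon sources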

[2] = Restrictive medium S. cerevisiae growth inhibition, OD615, pilot screen of yeast lifespan reduction project, restrictive growth control (AID 706;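 active = growth inhibition above a set limit, 3 SD over mean compound inhibition, in both replicates, cut at about 43% in these data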;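 note: modified DeaD lifespan yeast strain shifted to restrictive glucose medium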); details: OD615, 48 h, at 10 µM, active compounds read high
Summary of the method: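 material = engineered S. cerevisiae DeaD strain | medium = glucose-based CSMM-D restrictive medium | times = 4 h pre-incubation, 48 h exposure at 30 °C | technique = OD615 absorbance reading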

[3] = viability gain of MRP-1-high H69AR cells under doxorubicin, pilot screen, MRP-1 activator project, CellTiter-Glo, duplicate (AID 807;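 active = viability increase at or above a cutoff of the median across tested compounds plus 3 SD, cut at about 8.5% in these data, passing the limit was not always enough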;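 note: compound pretreatment 18-22 h then 72 h combined with doxorubicin; 0% = doxorubicin alone and 100% = vehicle without doxorubicin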); details: H69AR viability with doxorubicin, CellTiter-Glo luminescence; at 10 µM; active compounds read high
[4] = growth suppression of beta-catenin knockout HCT116, pilot screen, human colon tumor cells (AID 823;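 active = cell viability at or below a set limit in both duplicate runs, the limit being the all-compound median minus 4 SD, cut at about 23% in these data, passing the limit was not always enough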;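 note: 0% = wells killed by 20 µM Hyamine and 100% = untreated DMSO cell wells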); details: CellTiter-Glo, 60 h, at 10 µM, active compounds read low
[5] = growth suppression of PTEN-deleted HCT116, pilot screen, cell-based, HCT116 clonal line, CellTiter-Glo (AID 824;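 active = viability at or below 27.92% in each of two runs, the all-compound median minus 4 SD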;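 note: 0% = 20 µM Hyamine control and 100% = vehicle cell control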); details: 60 h, at 10 µM, active compounds read low
[6] = inhibitors of the yeast RAM network, pilot screen, dse1pr::URA3 reporter, 5-FOA selection (AID 869;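 active = inhibition over a set limit, the all-compound mean plus 3 SD, in both replicate runs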;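 note: 0% = DMSO wells with no growth and 100% = 10 µM 1-NA-PP1 with full growth; RAM network block rescues cells from 5-FOA so hits raise OD615 growth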); details: S. cerevisiae dse1pr::URA3 5-FOA growth, OD615, 2 d; at 10 µM; active compounds read high; strain carries analog-sensitive mutant Cbk1 kinase
[7] = RAM signaling pathway blockade in yeast – S. cerevisiae, Pdr1DBD-CYC8 efflux-inhibited sensitized strain, primary screen (AID 1298;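 active = RAM network inhibition above 8.4% in each of two replicates, 3 SD over the compound average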;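 note: 0% = DMSO untreated cells without growth and 100% = 10 µM 1-NA-PP1 full growth; higher means more yeast growth rescued from 5-FOA killing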); details: S. cerevisiae cbk1-as DSE1-URA3 strain, 5-FOA growth OD615, 2 d; at 50 µM; active compounds read high

COc1cc(NC(=O)C(F)(F)F)cc(OC)c1
inactive: growth inhibition [1] -10.5% | growth inhibition [2] -13.3% | viability increase [3] -0.69% | viability [4] 98.2% | viability [5] 108% | inhibition [6] 0.22% | RAM network inhibition [7] 1.3%

O=C(NC12CC3CC(CC(C3)C1)C2)c1cccnc1
inactive: growth inhibition [1] -3.12% | growth inhibition [2] 15.7% | viability increase [3] -0.51% | viability [4] 104% | viability [5] 97.7% | inhibition [6] 2.61% | RAM network inhibition [7] 3.7%

CCOC(=O)CSc1nc(N)nc(C)c1Br
inactive: growth inhibition [1] -0.46% | growth inhibition [2] -3.4% | viability increase [3] -2.62% | viability [4] 103% | viability [5] 104% | inhibition [6] 0.49% | RAM network inhibition [7] 0.51%

COc1ccc(CCNC(=O)CCn2c(=O)oc3ccccc32)cc1OC
inactive: growth inhibition [1] -6.99% | growth inhibition [2] -12.8% | viability increase [3] -0.1% | viability [4] 105% | viability [5] 97.9% | inhibition [6] 1.47% | RAM network inhibition [7] 1.61%

CCSc1nc2c(cnn2-c2ccc(C)c(C)c2)c(=O)[nH]1
inactive: growth inhibition [1] -2.47% | growth inhibition [2] -2.05% | viability increase [3] -1% | viability [4] 98.8% | viability [5] 94.2% | inhibition [6] 1.42% | RAM network inhibition [7] 7.85%

CCCCn1c(CN2CCN(C(=O)c3ccco3)CC2)nc2c1c(=O)n(C)c(=O)n2C
inactive: growth inhibition [1] -3.45% | growth inhibition [2] -7.47% | viability increase [3] -4.33% | viability [4] 101% | viability [5] 98% | inhibition [6] 0.905% | RAM network inhibition [7] 2.15%

OCCn1c(SCCOc2ccccc2F)nc2ccccc21
inactive: growth inhibition [1] -4.44% | growth inhibition [2] -1.06% | viability increase [3] -3.24% | viability [4] 91.5% | viability [5] 88.4% | inhibition [6] 2.67% | RAM network inhibition [7] 2.71%

COCc1nnc(SCC(=O)Nc2cccc(Cl)c2C)n1-c1ccccc1
inactive: growth inhibition [1] -5.62% | growth inhibition [2] -13% | viability increase [3] -0.41% | viability [4] 107% | viability [5] 93.3% | inhibition [6] 0.57% | RAM network inhibition [7] 3.49%

NC(=O)CCc1c[nH]c2ccccc12
inactive: growth inhibition [1] -1.2% | growth inhibition [2] -4.15% | viability increase [3] -3.35% | viability [4] 91% | viability [5] 94.2% | inhibition [6] 2.47% | RAM network inhibition [7] 5.98%

C=CCn1c(=N)c(C(=O)OCC)cc2c(=O)n3cc(C)ccc3nc21
inactive: growth inhibition [1] 1.62% | growth inhibition [2] 0.61% | viability increase [3] -1.79% | viability [4] 87% | viability [5] 87.4% | inhibition [6] 1.7% | RAM network inhibition [7] 3.98%

CCc1nc(C)cn1S(=O)(=O)c1cc(C)c(OC)cc1C
inactive: growth inhibition [1] -0.385% | growth inhibition [2] 0.98% | viability increase [3] 0.56% | viability [4] 102% | viability [5] 103% | inhibition [6] 1.69% | RAM network inhibition [7] 12.1%

Cc1nn(C(=O)c2cccs2)c(N)c1-c1ccccc1
inactive: growth inhibition [1] 2.29% | growth inhibition [2] 5.9% | viability increase [3] 0.4% | viability [4] 84.4% | viability [5] 96% | inhibition [6] 0.035% | RAM network inhibition [7] 2.36%

O=C(c1cnn2c(C(F)(F)F)cc(-c3ccco3)nc12)N1CCCCCC1
inactive: growth inhibition [1] -14.5% | growth inhibition [2] -11.4% | viability increase [3] -4.15% | viability [4] 91.3% | viability [5] 91.5% | inhibition [6] 0.705% | RAM network inhibition [7] 1.5%

COc1ccccc1Nc1cc(C(=O)NCCCN2CCOCC2)c2ccccc2n1
inactive: growth inhibition [1] -7.99% | growth inhibition [2] -0.795% | viability increase [3] -3.47% | viability [4] 89.1% | viability [5] 91.4% | inhibition [6] 0.455% | RAM network inhibition [7] 0.58%

O=C(CSc1n[nH]c(-c2ccccc2)n1)c1ccccc1
inactive: growth inhibition [1] -0.485% | growth inhibition [2] 16.9% | viability increase [3] -0.56% | viability [4] 95.8% | viability [5] 95.5% | inhibition [6] 1.01% | RAM network inhibition [7] 2.45%

C=CCn1c(SCC(=O)Nc2cc(C)nn2-c2ccccc2)nnc1C1CCCCC1
inactive: growth inhibition [1] -7.09% | growth inhibition [2] -6.5% | viability increase [3] -1.14% | viability [4] 90.8% | viability [5] 94.3% | inhibition [6] 0.165% | RAM network inhibition [7] 3.38%

Nc1cccc(C(=O)Nc2ccc3nc(-c4cccnc4)[nH]c3c2)c1
inactive: growth inhibition [1] -2% | growth inhibition [2] -4.3% | viability increase [3] -1.88% | viability [4] 109% | viability [5] 102% | inhibition [6] 2.84% | RAM network inhibition [7] 6.1%

CC1(C)CC(=O)C=C(NCCN2CCN(C(=O)Nc3ccc(Cl)cc3)CC2)C1
inactive: growth inhibition [1] -1.03% | growth inhibition [2] 5.34% | viability increase [3] 1.25% | viability [4] 99.2% | viability [5] 101% | inhibition [6] 1.35% | RAM network inhibition [7] 4.07%

CC(CN(C)Cc1ccccc1)OC(=O)C1COc2ccccc2O1 (stereo unspecified)
inactive: growth inhibition [1] -9.66% | growth inhibition [2] 6.59% | viability increase [3] 0.39% | viability [4] 101% | viability [5] 102% | inhibition [6] 1.3% | RAM network inhibition [7] 2.25%

CCOC(=O)c1csc(NC(=O)c2ccccc2)n1
inactive: growth inhibition [1] -6.33% | growth inhibition [2] 0.485% | viability increase [3] 4.7% | viability [4] 101% | viability [5] 99.7% | inhibition [6] 0.115% | RAM network inhibition [7] -2.57%

O=C(CCn1c(=O)oc2ccccc21)NCCCN1CCCC1=O
inactive: growth inhibition [1] 4.51% | growth inhibition [2] 0.85% | viability increase [3] 1.26% | viability [4] 107% | viability [5] 98.5% | inhibition [6] 1.01% | RAM network inhibition [7] 0.46%

N#CC1=C2SCN(c3ccccc3)CN2C(=O)CC1c1c(Cl)cccc1Cl (stereo unspecified)
inactive: growth inhibition [1] -3.85% | growth inhibition [2] 18.9% | viability increase [3] -7.7% | viability [4] 84.3% | viability [5] 93% | inhibition [6] 1.14% | RAM network inhibition [7] 4.42%

Cc1cccc(Cn2c(CN3CCN(Cc4ccccc4)CC3)nc3c2c(=O)[nH]c(=O)n3C)c1
inactive: growth inhibition [1] -14.3% | growth inhibition [2] -14.1% | viability increase [3] -3.25% | viability [4] 50.4% | viability [5] 48.6% | inhibition [6] 2.25% | RAM network inhibition [7] 1.88%
